*1 amine or outer side, *2 acyl side, *3 side chain or, on linkers, in order; H or OH if unused. Where a SMILES comes first, the peptide text is derived from it. Bridges are numbered along the chain shown (N, C = ends). Roman numbers before positions name the chains, in order. [ ]: non-standard residue; d: D form. Pro(4R-SH) = O=C([C@@H]1C[C@@H](S[*:3])CN1[*:1])[*:2]; Pro(4S-SH) = O=C([C@@H]1C[C@H](S[*:3])CN1[*:1])[*:2]; hCys = N[C@@H](CCS)C(=O)O; Sar = CNCC(=O)O
Tests used:
Oryctolagus cuniculus = organism: Oryctolagus cuniculus; assay: Agonist efficacy assessed from contractile responses on rabbit aorta (AT1); format: functional
How it was run: (§1)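 Rabbit thoracic aortic rings held in 20-mL baths of Krebs-bicarbonate at 37 °C, gassed with 5% CO2 in oxygen. Resting tension 4.0 g, 90-min equilibration. Peptides added cumulatively until maximal response. EC50 read graphically from the curves as the concentration giving 50% of maximal contraction.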

[1] = biological target: T1, Angiotensin II receptor (AT-1) type-1 (Rattus norvegicus, UniProt P29089+P25095); assay: In vitro binding affinity to the angiotensin II receptor, type 1 in rat liver
T1 sequence (P29089 whole entry): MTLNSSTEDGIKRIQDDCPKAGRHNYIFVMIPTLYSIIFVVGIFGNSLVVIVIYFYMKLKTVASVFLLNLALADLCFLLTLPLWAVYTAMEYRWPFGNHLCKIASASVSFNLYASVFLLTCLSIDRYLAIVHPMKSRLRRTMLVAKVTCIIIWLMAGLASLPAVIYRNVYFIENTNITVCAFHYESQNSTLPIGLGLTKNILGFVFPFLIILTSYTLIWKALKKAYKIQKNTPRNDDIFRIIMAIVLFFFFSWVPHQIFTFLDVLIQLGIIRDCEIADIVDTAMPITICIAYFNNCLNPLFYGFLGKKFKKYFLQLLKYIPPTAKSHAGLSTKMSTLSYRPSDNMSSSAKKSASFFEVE
T1 sequence (P25095 whole entry): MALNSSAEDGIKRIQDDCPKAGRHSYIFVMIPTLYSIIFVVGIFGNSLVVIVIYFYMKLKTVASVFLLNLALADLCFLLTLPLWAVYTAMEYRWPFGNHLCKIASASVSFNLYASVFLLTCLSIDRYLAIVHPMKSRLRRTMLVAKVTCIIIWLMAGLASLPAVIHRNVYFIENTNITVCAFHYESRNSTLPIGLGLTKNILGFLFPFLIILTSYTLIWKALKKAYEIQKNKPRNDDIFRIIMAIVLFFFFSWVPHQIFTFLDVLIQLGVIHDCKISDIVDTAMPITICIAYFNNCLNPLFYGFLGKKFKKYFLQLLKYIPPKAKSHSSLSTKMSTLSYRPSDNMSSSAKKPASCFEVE
How it was run: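 Buffer: 50 mM NaH2PO4 pH 7.1 with 100 μM bacitracin, 0.2% BSA, 100 mM NaCl, 10 mM MgCl2, 1 mM EGTA. Incubated 1 h at 25 °C, then filtered, and filters counted. IC50 from weighted nonlinear regression to the mass action equation.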

[2] = biological target: T2, Type-1 angiotensin II receptor (Oryctolagus cuniculus, UniProt P34976); assay: Agonist efficacy assessed from contractile responses on rabbit aorta Angiotensin II receptor, type 1; Not Active; format: functional, tissue-based; how it was run: as §1
T2 sequence (P34976 whole entry): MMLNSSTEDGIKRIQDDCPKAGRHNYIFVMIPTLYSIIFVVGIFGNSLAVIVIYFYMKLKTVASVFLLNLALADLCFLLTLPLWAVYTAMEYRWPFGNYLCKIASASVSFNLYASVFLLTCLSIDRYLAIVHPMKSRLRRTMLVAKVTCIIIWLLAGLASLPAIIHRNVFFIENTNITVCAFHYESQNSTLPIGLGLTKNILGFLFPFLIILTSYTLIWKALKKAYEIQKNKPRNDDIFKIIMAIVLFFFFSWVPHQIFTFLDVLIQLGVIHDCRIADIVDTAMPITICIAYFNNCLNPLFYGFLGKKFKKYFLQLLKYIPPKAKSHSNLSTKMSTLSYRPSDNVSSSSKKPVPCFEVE

| EC50 (Oryctolagus cuniculus) [nM] | IC50 [1] [nM] | EC50 [2] | Molecule |
| --- | --- | --- | --- |
| 700 | 29 | – | CNCC(=O)N[C@@H](CCCN=C(N)N)C(=O)N1C[C@H]2C[C@H]1C(=O)N[C@@H](Cc1ccc(O)cc1)C(=O)N[C@H](C(=O)N[C@@H](Cc1c[nH]cn1)C(=O)N1CCC[C@H]1C(=O)N[C@@H](Cc1ccccc1)C(=O)O)CCSS2 (H-[Sar]R[Pro(4R-SH)]Y[hCys]HPF-OH; disulfide 3-5) |
| 440 | 510 | – | CNCC(=O)N[C@@H](CCCN=C(N)N)C(=O)N1C[C@@H]2C[C@H]1C(=O)N[C@@H](Cc1ccc(O)cc1)C(=O)N[C@H](C(=O)N[C@@H](Cc1c[nH]cn1)C(=O)N1CCC[C@H]1C(=O)N[C@@H](Cc1ccccc1)C(=O)O)CCSS2 (H-[Sar]R[Pro(4S-SH)]Y[hCys]HPF-OH; disulfide 3-5) |
| 160 | 18 | – | CNCC(=O)N[C@@H](CCCN=C(N)N)C(=O)N[C@H]1CSS[C@@H]2C[C@@H](C(=O)N[C@@H](Cc3c[nH]cn3)C(=O)N3CCC[C@H]3C(=O)N[C@@H](Cc3ccccc3)C(=O)O)N(C2)C(=O)[C@H](Cc2ccc(O)cc2)NC1=O (H-[Sar]RCY[Pro(4R-SH)]HPF-OH; disulfide 3-5) |
| – | 4700 | Not Active | CNCC(=O)N[C@@H](CCCN=C(N)N)C(=O)N1C[C@@H]2C[C@H]1C(=O)N[C@@H](Cc1ccc(O)cc1)C(=O)N[C@H](C(=O)N[C@@H](Cc1c[nH]cn1)C(=O)N1CCC[C@H]1C(=O)N[C@@H](Cc1ccccc1)C(=O)O)CSS2 (H-[Sar]R[Pro(4S-SH)]YCHPF-OH; disulfide 3-5) |
| 870 | 110 | – | CNCC(=O)N[C@@H](CCCN=C(N)N)C(=O)N1C[C@@H]2C[C@H]1C(=O)N[C@@H](Cc1ccc(O)cc1)C(=O)N[C@H](C(=O)N[C@@H](Cc1c[nH]cn1)C(=O)N1CCC[C@H]1C(=O)N[C@@H](Cc1ccccc1)C(=O)O)CSS[C@H]1C[C@@H](C(=O)N[C@@H](Cc3ccc(O)cc3)C(=O)N[C@H](C(=O)N[C@@H](Cc3c[nH]cn3)C(=O)N3CCC[C@H]3C(=O)N[C@@H](Cc3ccccc3)C(=O)O)CSS2)N(C(=O)[C@H](CCCN=C(N)N)NC(=O)CNC)C1 (I: H-[Sar]R[Pro(4S-SH)]YCHPF-OH / II: H-[Sar]R[Pro(4S-SH)]YCHPF-OH; disulfide I:3-II:5, I:5-II:3) |
| 53 | 12 | – | CNCC(=O)N[C@@H](CCCN=C(N)N)C(=O)N[C@H]1CC(=O)NCCCC[C@@H](C(=O)N[C@@H](Cc2c[nH]cn2)C(=O)N2CCC[C@H]2C(=O)N[C@@H](Cc2ccccc2)C(=O)O)NC(=O)[C@H](Cc2ccc(O)cc2)NC1=O (H-[Sar]RDYKHPF-OH; lactam 3-5) |
| 13 | 1.3 | – | CNCC(=O)N[C@@H](CCCN=C(N)N)C(=O)N[C@H]1CCSS[C@@H]2C[C@@H](C(=O)N[C@@H](Cc3c[nH]cn3)C(=O)N3CCC[C@H]3C(=O)N[C@@H](Cc3ccccc3)C(=O)O)N(C2)C(=O)[C@H](Cc2ccc(O)cc2)NC1=O (H-[Sar]R[hCys]Y[Pro(4R-SH)]HPF-OH; disulfide 3-5) |
| 690 | 110 | – | CNCC(=O)N[C@@H](CCCN=C(N)N)C(=O)N[C@H]1CCSS[C@H]2C[C@@H](C(=O)N[C@@H](Cc3c[nH]cn3)C(=O)N3CCC[C@H]3C(=O)N[C@@H](Cc3ccccc3)C(=O)O)N(C2)C(=O)[C@H](Cc2ccc(O)cc2)NC1=O (H-[Sar]R[hCys]Y[Pro(4S-SH)]HPF-OH; disulfide 3-5) |
| 32 | 5.57 | – | CC[C@H](C)[C@H](NC(=O)[C@H](Cc1ccc(O)cc1)NC(=O)[C@@H](NC(=O)[C@@H](N)CCCN=C(N)N)C(C)C)C(=O)N[C@@H](Cc1c[nH]cn1)C(=O)N1CCC[C@H]1C(=O)N[C@@H](Cc1ccccc1)C(=O)O [ANGIOTENSIN III] |
| 2.5 | – | – | CC[C@H](C)[C@H](NC(=O)[C@H](Cc1ccc(O)cc1)NC(=O)[C@@H](NC(=O)[C@H](CCCNC(=N)N)NC(=O)[C@@H](N)CC(=O)O)C(C)C)C(=O)N[C@@H](Cc1cnc[nH]1)C(=O)N1CCC[C@H]1C(=O)N[C@@H](Cc1ccccc1)C(=O)O [ANGIOTENSIN II] |
| > 10000 | 300 | – | H-DRVYIHPFHL-OH |
| 460 | 190 | – | CNCC(=O)N[C@@H](CCCN=C(N)N)C(=O)N1C[C@@H]2C[C@H]1C(=O)N[C@@H](Cc1ccc(O)cc1)C(=O)N[C@H](C(=O)N[C@@H](Cc1c[nH]cn1)C(=O)N1CCC[C@H]1C(=O)N[C@@H](Cc1ccccc1)C(=O)O)CSSC[C@H](C(=O)N[C@H](Cc1c[nH]cn1)C(=O)N1CCC[C@@H]1C(=O)N[C@H](Cc1ccccc1)C(=O)O)NC(=O)[C@@H](Cc1ccc(O)cc1)NC(=O)[C@H]1C[C@H](CN1C(=O)[C@@H](CCCN=C(N)N)NC(=O)CNC)SS2 |
| 3.2 | – | – | CNCC(=O)N[C@@H](CCCN=C(N)N)C(=O)N[C@H]1CCSSCC[C@@H](C(=O)N[C@@H](Cc2c[nH]cn2)C(=O)N2CCC[C@H]2C(=O)N[C@@H](Cc2ccccc2)C(=O)O)NC(=O)[C@H](Cc2ccc(O)cc2)NC1=O (H-[Sar]R[hCys]Y[hCys]HPF-OH; disulfide 3-5) |
